Key:
[1] = Intrinsic clearance in human liver microsomes at 1 uM measured after 60 mins in presence NADPH by LC-MS/MS analysis; format: ADME, microsome; details: read-out: CLH
Summary of the method: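 Compound at 1 μM with human liver microsomes (0.8 mg protein/mL) in Dulbecco's buffer pH 7.4, 1 mM NADPH, 37 °C, in duplicate. Sampled at 0, 5, 10, 20, 30 and 60 min, quenched with ice-cold acetonitrile, and unchanged compound measured by LC−MS/MS. No-NADPH controls; midazolam (1 μM) as phase I control.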

[2] = Apparent permeability across apical to basolateral side in human Caco2 cells at 10 uM after 2 hrs by LC-MS/MS analysis; format: ADME, cell-based; details: Caco-2
[3] = Protein binding in human plasma at 5 uM after 5 hrs by LC-MS/MS analysis; format: ADME, cell-free; details: read-out: PPB (converted)
[4] = Metabolic stability in human lung S9 fraction assessed as compound remaining at 1 uM measured after 60 mins in presence of NADPH by LC-MS/MS analysis; format: ADME; details: read-out: Stability
[5] = Metabolic stability in human plasma assessed as compound remaining at 1 uM measured after 60 mins in presence of NADPH by LC-MS/MS analysis; format: ADME, cell-free; details: read-out: Stability
[6] = Inhibition of PDE4 in human U937 cell lysates assessed as residual cAMP after 2.5 mins by LANCE assay
[7] = Inhibition of PDE4 in human PBMC assessed as reduction in LPS-induced TNFalpha release after 18 hrs by quantitative ELISA
[8] = Intrinsic clearance in human hepatocytes assessed per million cells at 1 uM measured after 90 mins by LC-MS/MS analysis; format: ADME, cell-based, Hepatocyte; details: read-out: CLH
Summary of the method: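 Compound at 1 μM with hepatocytes (1 million cells/mL) in Leibovitz L-15 at 37 °C, in duplicate. Sampled at 0, 10, 20, 30, 60 and 90 min, quenched with ice-cold acetonitrile, centrifuged, and unchanged compound measured by LC−MS/MS. Included 7-ethoxycoumarin and 7-hydroxycoumarin activity controls and cell-free medium controls.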

[9] = Apparent permeability across basolateral to apical side in human Caco2 cells at 10 uM after 2 hrs by LC-MS/MS analysis; format: ADME, cell-based; details: Caco-2
[10] = system: Rattus norvegicus; assay: Anti-inflammatory activity in OVA-induced airway inflammation Brown Norway rat model assessed inhibition of eosinophils recruitment in bronchoalveolar lavage fluid administered intratracheally as powder formulation 2 hrs before aerosolized OVA challenge measured at 24 hrs post aerosolized OVA challenge; format: functional
Summary of the method: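 Male Brown Norway rats sensitized i.p. with OVA (1 mg/rat) plus Al(OH)3 (100 mg/rat) in saline on 3 consecutive days. Challenged 2–3 weeks later with nose-only 1% OVA aerosol for 30 min. Lactose-blended dry powder (10 mg/kg total powder) insufflated intratracheally; dose taken from needle weight difference. BAL with 3 × 4 mL HBSS/EDTA/HEPES at 24 h; total and differential counts by automated counter. ED50 from fitted dose–response curve.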

Structure (SMILES) | microsomal CLint at 1 µM [1] [µL/min/mg] | Papp A→B at 2 h, 10 µM [2] [×10⁻⁶ cm/s] | fraction unbound at 5 h, 5 µM [3] | remaining at 1 h, 1 µM [4] [%] | remaining at 1 h, 1 µM [5] [%] | IC50 [6] [nM] | IC50 [7] [nM] | hepatocyte CLint at 1 µM [8] [µL/min/1e6 cells] | Papp B→A at 2 h, 10 µM [9] [×10⁻⁶ cm/s] | inhibition [10] | ED50 ([10]; inhaled or nasal) [µmol/kg]
CNC(=O)c1cc(S(=O)(=O)N2CCS[C@H]2C(=O)O[C@@H](Cc2c(Cl)c[n+]([O-])cc2Cl)c2ccc(OC(F)F)c(OCC3CC3)c2)cn1C (relative stereo) | 202 | 1.26 | 0.0016 | 63.5 | 100 | 0.025 | 0.03 | 47.6 | 18.3 | – | –
O=C(O[C@@H](Cc1c(Cl)c[n+]([O-])cc1Cl)c1ccc(OC(F)F)c(OCC2CC2)c1)[C@H]1CCCN1S(=O)(=O)c1ccccc1 | – | – | – | – | – | 0.06 | 0.34 | – | – | – | –
COc1ccc(S(=O)(=O)N2CCS[C@H]2C(=O)O[C@@H](Cc2c(Cl)c[n+]([O-])cc2Cl)c2ccc(OC(F)F)c(OCC3CC3)c2)cc1C(=O)N(C)C (relative stereo) | 360 | 0.23 | 0.0017 | 71.2 | 98.8 | 0.026 | 0.022 | 47.6 | 7.67 | – | –
CN(C)C(=O)c1cccc(S(=O)(=O)N2CCC[C@@H](C(=O)O[C@@H](Cc3c(Cl)c[n+]([O-])cc3Cl)c3ccc(OC(F)F)c(OCC4CC4)c3)C2)c1 (relative stereo) | – | – | – | – | – | 0.031 | 0.12 | – | – | – | –
CN(C)C(=O)c1cccc(S(=O)(=O)N2CCS[C@@H]2C(=O)O[C@H](Cc2c(Cl)c[n+]([O-])cc2Cl)c2ccc(OC(F)F)c(OCC3CC3)c2)c1 | – | – | – | – | – | 6.4 | – | – | – | – | –
CCCC1O[C@@H]2C[C@H]3[C@@H]4CCC5=CC(=O)C=C[C@]5(C)[C@H]4[C@@H](O)C[C@]3(C)[C@]2(C(=O)CO)O1 (stereo not given in full) [BUDESONIDE] | – | – | – | – | – | – | – | – | – | Dose-dependent effect | 0.04
COCCS(=O)(=O)N1CCS[C@H]1C(=O)O[C@@H](Cc1c(Cl)c[n+]([O-])cc1Cl)c1ccc(OC(F)F)c(OCC2CC2)c1 (relative stereo) | – | – | – | – | – | 0.043 | 0.078 | – | – | – | –
Cn1cnc(S(=O)(=O)N2CCS[C@H]2C(=O)O[C@@H](Cc2c(Cl)c[n+]([O-])cc2Cl)c2ccc(OC(F)F)c(OCC3CC3)c2)c1 | 281 | 0.22 | 0.015 | 77.7 | 101 | 0.02 | 0.028 | 66.9 | 3.95 | – | –
COc1ccc(S(=O)(=O)N2CCC[C@H]2C(=O)O[C@@H](Cc2c(Cl)c[n+]([O-])cc2Cl)c2ccc(OC(F)F)c(OCC3CC3)c2)cc1C(=O)N(C)C (relative stereo) | 365 | 0.5 | 0.0032 | 71.6 | 101 | 0.0351 | 0.042 | 56.7 | 12.5 | – | –
O=C(O[C@@H](Cc1c(Cl)c[n+]([O-])cc1Cl)c1ccc(OC(F)F)c(OCC2CC2)c1)c1cccn1S(=O)(=O)c1ccccc1 | – | – | – | – | – | 0.825 | – | – | – | – | –
CN(C)C(=O)c1cccc(S(=O)(=O)N2CCS[C@H]2C(=O)O[C@H](Cc2c(Cl)c[n+]([O-])cc2Cl)c2ccc(OC(F)F)c(OCC3CC3)c2)c1 | – | – | – | – | – | 3.01 | – | – | – | – | –
COc1ccc(S(=O)(=O)N2CCC[C@H]2C(=O)O[C@@H](Cc2c(Cl)c[n+]([O-])cc2Cl)c2ccc(OC(F)F)c(OCC3CC3)c2)cc1OC (relative stereo) | – | – | – | – | – | 0.0324 | 0.36 | – | – | – | –

More lines, in order of falling IC50 [6], values ahead:

microsomal CLint at 1 µM [1] [µL/min/mg] | Papp A→B at 2 h, 10 µM [2] [×10⁻⁶ cm/s] | fraction unbound at 5 h, 5 µM [3] | remaining at 1 h, 1 µM [4] [%] | remaining at 1 h, 1 µM [5] [%] | IC50 [6] [nM] | IC50 [7] [nM] | hepatocyte CLint at 1 µM [8] [µL/min/1e6 cells] | Papp B→A at 2 h, 10 µM [9] [×10⁻⁶ cm/s] | Structure (SMILES) | inhibition [10] | ED50 ([10]; inhaled or nasal) [µmol/kg]
– | – | – | – | – | 0.061 | 0.07 | – | – | O=C(O[C@@H](Cc1c(Cl)c[n+]([O-])cc1Cl)c1ccc(OC(F)F)c(OCC2CC2)c1)[C@@H]1SCCN1S(=O)(=O)c1cccnc1 (relative stereo) | – | –
363 | 21.7 | 0.0012 | 72.5 | 104 | 0.056 | 0.012 | 64.6 | 73.4 | CN(C)C(=O)c1cccc(S(=O)(=O)N2CCCC[C@H]2C(=O)O[C@@H](Cc2c(Cl)c[n+]([O-])cc2Cl)c2ccc(OC(F)F)c(OCC3CC3)c2)c1 (relative stereo) | – | –
– | – | – | – | – | 0.0442 | 0.31 | – | – | COCCS(=O)(=O)N1CCC[C@H]1C(=O)O[C@@H](Cc1c(Cl)c[n+]([O-])cc1Cl)c1ccc(OC(F)F)c(OCC2CC2)c1 (relative stereo) | – | –
200 | 0.25 | 0.004 | 50.7 | 101 | 0.041 | 0.057 | 53.8 | 0.82 | COc1ccc(S(=O)(=O)N2CCS[C@H]2C(=O)O[C@@H](Cc2c(Cl)c[n+]([O-])cc2Cl)c2ccc(OC(F)F)c(OCC3CC3)c2)cc1OC (relative stereo) | – | –
244 | 13.2 | 0.0023 | 59.7 | 88.2 | 0.031 | 0.015 | 33.2 | 68.4 | COc1ccc(S(=O)(=O)N2CCCC[C@H]2C(=O)O[C@@H](Cc2c(Cl)c[n+]([O-])cc2Cl)c2ccc(OC(F)F)c(OCC3CC3)c2)cc1C(=O)N(C)C (relative stereo) | – | –
